Here are results for two molecules from ChEMBL document CHEMBL1828568, “Novel imaging agents for β-amyloid plaque based on the N-benzoylindole core” (Bioorg Med Chem Lett, 2011).

A short description of the test: Displacement of [125I]TZDM from amyloid beta (1 to 40) aggregates after 2 hrs by gamma counting. The procedure, abridged: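 Competition binding against [125I]TZDM as radiolabeled standard, using Aβ1–40 aggregates; run in triplicate, results as mean ± SD.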
Background: In a radioligand displacement assay an active substance lowers the binding of a labelled ligand.

Turning to `COc1ccc(/C=C/C(=O)n2ccc3cc(OC)ccc32)cc1`, the affinity corresponds to a Ki of 60.8 nM.

With `COc1ccc(/C=C/C(=O)n2ccc3cc(F)ccc32)cc1`, the Ki – broadly, the dissociation constant of the complex between target and ligand, obtained from inhibition or displacement – is 32.4 nM.
